# Test results: the RNAGym collection of RNA variant scans (doi:10.1126/science.aae0568)
# Variants at the floor of the assay were thinned out.
# B1: tRNA (parent)
# chain: GUUCCGUUGGCGUAAUGGUAACGCGUCUCCCUCCUAAGGAGAAGACUGCGGGUUCGAGUCCCGUACGGAACG
# Variants of: B1
# Assay: yeast fitness relative to wild type (ratio to wild type); higher = fitter; tRNA-Arg(CCU), competitive growth, 37 C, YPD
# In short: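 A pool of Saccharomyces cerevisiae strains, each with a tRNA-Arg(CCU) gene variant at the native genomic locus, was competed in YPD at 37°C for 24 hours across six parallel replicates. The variants had been chemically synthesised at a 3% per-site mutation rate over 69 sites, and gene amplicons before and after competition were read by 100-nucleotide paired-end sequencing. Darwinian fitness relative to wild type rested on changes in genotype frequencies. Genotypes required ≥ 100 starting reads, and estimates < 0.5 were set to 0.5.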
row,Variant,yeast fitness
1,U2A U7C G25A A36U,≤ 0.5
2,U2C A21G A65U,0.665
3,U2A G58C C66U,0.702
4,U2C A14C G39A,≤ 0.5
5,U2C C11A A14C C22U A45U,≤ 0.5
6,U2A G18A C24A U28A U32C C60A,≤ 0.5
7,U2C A42G C55U,≤ 0.5
8,U2C A42G C61G,≤ 0.5
9,U2C A40G G68C,0.571
10,U2C A37G A40G A45U,≤ 0.5
11,U2A U19A C27U G67A,≤ 0.5
12,U2C A15U U16C G23C,≤ 0.5
13,U2A U54A A65U,≤ 0.5
14,U2A G67C,0.792
15,U2A G67A,0.844
16,U2A U32A C62G,0.509
17,U2C A21G A36G G38C,≤ 0.5
18,U2C C5G A45C A69U,0.549
19,U2C A15C U19C C22G C34U G39C C62U A65C,≤ 0.5
20,U2C A37U U53A G63A,≤ 0.5
21,U2A G18A G23C A45U,0.573
22,U2A U16A C31G,0.875
23,U2C A40C G48A,0.751
24,U2A G9C G17A C60G,0.572

row,Variant,yeast fitness
1,U2C A20C C29G A36C G52C A57U,≤ 0.5
2,U2A U16A U19A C46U,0.714
3,U2C C4G G9A C24U A45C,≤ 0.5
4,U2C C4U A42G,0.512
5,U2A U16A C49A G50A G68C,≤ 0.5
6,U2C A36G C61G U64C,≤ 0.5
7,U2C C4A C29G,0.704
8,U2C A20U G25A C27G G67A,≤ 0.5
9,U2A U64A,0.855
10,U2C C4G G6C G18A C24U C27A U35C G41A U47C,≤ 0.5
11,U2A U7C G25A A36C C60A C62G,0.524
12,U2C A42G A45C C61G,≤ 0.5
13,U2A U16G A70C,0.835
14,U2A G23C G58A,≤ 0.5
15,U2C C11G C46A A70C,≤ 0.5
16,U2A G50C,0.562
17,U2A U16C C30A A69C,0.544
18,U2C A40U U54A,≤ 0.5
19,U2A G10A C49A U53C C62G,≤ 0.5
20,U2C C4U C34A A65C C66G,0.583
21,U2C C5A C24A U64G,≤ 0.5
22,U2C A14C C46A,≤ 0.5
23,U2C A37G C55G U64A,≤ 0.5
24,U2A G12U C55U,≤ 0.5

row,Variant,yeast fitness
1,U2A U13A C24A A45C,≤ 0.5
2,U2C A14U A21U,0.596
3,U2C C5A G10C G12A G23A,≤ 0.5
4,U2C C11G U19G,≤ 0.5
5,U2C A40C C66U,0.524
6,U2C A15U A20U,≤ 0.5
7,U2A G18C G23A G25C A37G A43C C55G G68A,0.558
8,U2A U32C C33A G51C G68A,≤ 0.5
9,U2C A14C C46A A65G,≤ 0.5
10,U2C C4U C27U A45C G48A G56C,≤ 0.5
11,U2A U32C U53C,≤ 0.5
12,U2A G39A U47A C49U U54A,≤ 0.5
13,U2A U13A A14C C33U G52C,≤ 0.5
14,U2C A45G G56C,0.575
15,U2A U8C C24G A43U C46U,≤ 0.5
16,U2A U16G A42G A43U C46U C62U,≤ 0.5
17,U2C A36U C46G A69U,0.517
18,U2C A15U A20U C27U C61G,≤ 0.5
19,U2A U16C C30A G67C,0.557
20,U2C A45U C46G G58C U59C A65G C66G,0.628
21,U2A G52C,0.65
22,U2A U16G G50C C55U C60G A69G,≤ 0.5
23,U2A U7G C27U G39C C60A,≤ 0.5
24,U2C A14G G18A G41A A69C,≤ 0.5

row,Variant,yeast fitness
1,U2A U28C G39A,0.508
2,U2A U59C C66G,0.537
3,U2A G23A C29G A45U C60G C61U A69G,≤ 0.5
4,U2A G25C G38C C61U A70G,≤ 0.5
5,U2C A45G C49G,≤ 0.5
6,U2C A15C A20C A65U,0.52
7,U2A U13C U19G C22U C31U A40U G67A,≤ 0.5
8,U2C C5U A15U,0.568
9,U2A U3C G6A G39A,≤ 0.5
10,U2C A57C,0.679
11,U2C A57U,0.685
12,U2A U3A U26A A57U C62G C66U,≤ 0.5
13,U2A U16C C30A,0.558
14,U2C A69C,0.872
15,U2C A69U,0.96
16,U2C A42G G63A,0.543
17,U2A U19A,0.931
18,U2A G25A C31G G39C C49U C60G,≤ 0.5
19,U2A G56C A57G G68U,≤ 0.5
20,U2A U7G C24G C29A A43U U53A A57U A65U,≤ 0.5
21,U2A U32C,0.954
22,U2C C4A U13C C29U U47A G52A C62U,≤ 0.5
23,U2A G63C,0.673
24,U2A G63A,0.927

row,Variant,yeast fitness
1,U2A U13A A14C C33U,≤ 0.5
2,U2A U35C,0.875
3,U2A U8G C33G G38A,≤ 0.5
4,U2C A21C A42U U54A,≤ 0.5
5,U2C A43U G48A C61G A70C,≤ 0.5
6,U2A G17C A57C G63C C66U,≤ 0.5
7,U2A U47C,1.08
8,U2A U3A A45G C49U,0.609
9,U2A G23A C29G A69U,0.643
10,U2C C11G A14C C61U U64A,0.623
11,U2C A14C A37U A40C,≤ 0.5
12,U2C A36C,0.543
13,U2C A36G,0.907
14,U2C A36U,0.682
15,U2C C4U C31A C33U G56C,≤ 0.5
16,U2C C4A G23A C61A,≤ 0.5
17,U2A G10C,0.673
18,U2C A57C A69U,0.578
19,U2A G12A A21C G48C,≤ 0.5
20,U2C C11A A40C,0.553
21,U2A U26G,0.821
22,U2A U26C,0.934
23,U2C A15C C55G A57C C66A,≤ 0.5
24,U2A G39A G48C,≤ 0.5

row,Variant,yeast fitness
1,U2A U8A C33U A43U A57G,≤ 0.5
2,U2C C11G C24A C55A,0.786
3,U2A U3A,0.809
4,U2A U3C,0.931
5,U2C A20C A65U,0.641
6,U2A U8A C11G U54A,≤ 0.5
7,U2C C5A C24A U47A C66G,≤ 0.5
8,U2C A43U G50A U54G C62U,≤ 0.5
9,U2A G25A A69G,0.576
10,U2A U3G C5U C29G C30G C46G,≤ 0.5
11,U2C A14C C31A,≤ 0.5
12,U2C A36C G39A A57U,0.539
13,U2C A40G A43U A45C,≤ 0.5
14,U2C A40U G58C,0.705
15,U2C A20G C30U,0.576
16,U2A U8A C33U A43U A57G G67U,≤ 0.5
17,U2A G48A C60U A69U,≤ 0.5
18,U2A G12C C29U G51A G56A A57G G63C,≤ 0.5
19,U2C C4A C60A C62U,≤ 0.5
20,U2A U28C G39A C62U A65U,≤ 0.5
21,U2C A20U C61A G67A,≤ 0.5
22,U2A U7C G25A A36U C62U G67A,≤ 0.5
23,U2C A15C C55G A57C,0.512
24,U2C A14G G48C,0.709

row,Variant,yeast fitness
1,U2A G12A C30A A43U C60A G67A,≤ 0.5
2,U2A G10C C27A A37U C49A G56A,≤ 0.5
3,U2C C5G G44A C46A G52A C66U,≤ 0.5
4,U2A U16A C66U A69G,≤ 0.5
5,U2A G39U C49A G58C,0.939
6,U2C C4G C27G U32A U35C C49A U59C,≤ 0.5
7,U2C A45G G68A,≤ 0.5
8,U2C A37G G38C C49U G52C A57C A65C,≤ 0.5
9,U2C C5G C46U U54G A65C,≤ 0.5
10,U2A U7C G25A A36U C60A C62G,0.58
11,U2C C5G C27U A45G U53C,≤ 0.5
12,U2A U13C U16A G56C A57G C62U,0.528
13,U2C A15U C34A G39C A40C G56C C61G C62G G68C,≤ 0.5
14,U2C A14G G17A C46U C60A,≤ 0.5
15,U2A U16G G23C C31U A36U U59A,≤ 0.5
16,U2C A20G C22U C24A A69G,≤ 0.5
17,U2A U54A,0.613
18,U2C A14G A57C A69U,≤ 0.5
19,U2C C4U C34U,0.719
20,U2C A14G G18A U32A G44A G56C,≤ 0.5
21,U2C C5G C46U A70G,0.994
22,U2C A14U C61G A70G,≤ 0.5
23,U2A U13A A21C A42G,≤ 0.5
